Active and inactive are the calls of the source. The calls are words filed in the database; no cut-off is given here.
Legend:
[1] = test system: Huh-7; assay: Cytotoxicity against human Huh-7 cells assessed as cell growth inhibition incubated for 72 hrs by SRB assay; format: functional, cell-based; conditions: Huh-7, 72 h
Summary of the method: (§1)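 Cells seeded at 1000–3000 per well, treated after 24 h with 2.5–40 μM (40, 20, 10, 5, 2.5 μM) for 72 h, in duplicate or triplicate; DMSO negative control. Fixed with 10% TCA 1 h at 4 °C, stained with 0.4% SRB in 1% acetic acid, dye solubilized in 10 mM TBS, A515 read; OD normalized to DMSO control, IC50 from growth-inhibition curves.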

[2] = test system: HCT-116; assay: Cytotoxicity against human HCT-116 cells assessed as cell growth inhibition incubated for 72 hrs by SRB assay; format: functional, cell-based; conditions: HCT-116, 72 h; summary of the method: as §1
[3] = test system: MCF7; assay: Cytotoxicity against human MCF7 cells assessed as cell growth inhibition incubated for 72 hrs by SRB assay; format: functional, cell-based; conditions: MCF7, 72 h; summary of the method: as §1
[4] = test system: HepG2; assay: Cytotoxicity against human HepG2 cells assessed as cell growth inhibition incubated for 72 hrs by SRB assay; format: functional, cell-based; conditions: HepG2, 72 h; summary of the method: as §1
[5] = test system: Hep 3B2; assay: Cytotoxicity against human Hep3B cells assessed as cell growth inhibition incubated for 72 hrs by SRB assay; format: functional, cell-based; summary of the method: as §1
[6] = test system: PLC; assay: Cytotoxicity against human PLC cells assessed as cell growth inhibition incubated for 72 hrs by SRB assay; format: functional, cell-based; summary of the method: as §1
[7] = test system: Mahlavu; assay: Cytotoxicity against human Mahlavu cells assessed as cell growth inhibition incubated for 72 hrs by SRB assay; format: functional, cell-based; summary of the method: as §1
[8] = Cytotoxicity against human FOCUS cells assessed as cell growth inhibition incubated for 72 hrs by SRB assay; format: functional, cell-based; summary of the method: as §1
[9] = test system: SNU-475; assay: Cytotoxicity against human SNU-475 cells assessed as cell growth inhibition incubated for 72 hrs by SRB assay; format: functional, cell-based; conditions: SNU-475, 72 h; summary of the method: as §1
[10] = test system: SNU-182; assay: Cytotoxicity against human SNU-182 cells assessed as cell growth inhibition incubated for 72 hrs by SRB assay; format: functional, cell-based; conditions: SNU-182, 72 h; summary of the method: as §1
[11] = test system: SNU-387; assay: Cytotoxicity against human SNU-387 cells assessed as cell growth inhibition incubated for 72 hrs by SRB assay; format: functional, cell-based; conditions: SNU-387, 72 h; summary of the method: as §1
[12] = test system: SNU-398; assay: Cytotoxicity against human SNU-398 cells assessed as cell growth inhibition incubated for 72 hrs by SRB assay; format: functional, cell-based; conditions: SNU-398, 72 h; summary of the method: as §1
[13] = test system: SNU-423; assay: Cytotoxicity against human SNU-423 cells assessed as cell growth inhibition incubated for 72 hrs by SRB assay; format: functional, cell-based; conditions: SNU-423, 72 h; summary of the method: as §1
[14] = test system: SNU-449; assay: Cytotoxicity against human SNU-449 cells assessed as cell growth inhibition incubated for 72 hrs by SRB assay; format: functional, cell-based; conditions: SNU-449, 72 h; summary of the method: as §1
[15] = test system: Huh-7; assay: Cytotoxicity against human Huh-7 cells assessed as cell growth inhibition at 0.625 to 5 uM measured upto 72 hrs by RT-CES analysis; format: functional, cell-based; conditions: dose 0.625-5 µM
Summary of the method: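 Huh7 cells, 2000 per well, treated 24 h after seeding alongside DMSO control; cell index from impedance recorded every 30 min; plots for each concentration normalized to DMSO-treated cells.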

[16] = test system: Huh-7; assay: Induction of morphological changes in human Huh-7 cells assessed as horseshoe-like condensed nuclei at 5 uM incubated for 72 hrs by Hoechst 33258 dye based microscopy; format: functional, cell-based
Summary of the method: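 Huh7 cells on coverslips (50 000 per well) given 5 μM or DMSO 24 h after seeding for 72 h; permeabilized with ice-cold methanol 10 min, Hoechst 33258 stain 5 min in the dark, imaged by fluorescence microscopy with 40× objective.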

[17] = test system: Huh-7; assay: Induction of cell cycle arrest in human Huh-7 cells assessed as increase in accumulation of cells at subG1 phase at 5 uM incubated for 72 hrs by PI staining based flow cytometry; format: functional
Summary of the method: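 Huh7 and Mahlavu cells serum-starved 24 h to synchronize, then given 5 μM or DMSO in fresh growth medium for 72 h. Trypsinized, fixed in ice-cold 70% ethanol at least 3 h at −20 °C, PI-stained with a cell cycle kit, analyzed by flow cytometry for SubG1.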

[18] = test system: Huh-7; assay: Induction of apoptosis in human Huh-7 cells assessed as increase in PARP-1 cleavage at 5 uM incubated for 72 hrs by Western blot analysis; format: functional, cell-based
Summary of the method: (§2)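 Huh7 cells (300 000 per dish) treated 24 h after seeding with 5 μM or DMSO for 72 h. Immunoblot for PARP-1, phospho-Src Tyr416, Src, Rb, phospho-Rb Ser807/811, Cdk2; calnexin and actin as loading controls.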

[19] = target: Proto-oncogene tyrosine-protein kinase Src (Homo sapiens) (UniProt P12931); assay: Inhibition of Src activation in human Huh-7 cells assessed as decrease in phosphorylated Src level at 5 uM incubated for 72 hrs by Western blot analysis; format: cell-based; summary of the method: as §2
Proto-oncogene tyrosine-protein kinase Src (Homo sapiens), sequence (P12931 2-536 limits assumed): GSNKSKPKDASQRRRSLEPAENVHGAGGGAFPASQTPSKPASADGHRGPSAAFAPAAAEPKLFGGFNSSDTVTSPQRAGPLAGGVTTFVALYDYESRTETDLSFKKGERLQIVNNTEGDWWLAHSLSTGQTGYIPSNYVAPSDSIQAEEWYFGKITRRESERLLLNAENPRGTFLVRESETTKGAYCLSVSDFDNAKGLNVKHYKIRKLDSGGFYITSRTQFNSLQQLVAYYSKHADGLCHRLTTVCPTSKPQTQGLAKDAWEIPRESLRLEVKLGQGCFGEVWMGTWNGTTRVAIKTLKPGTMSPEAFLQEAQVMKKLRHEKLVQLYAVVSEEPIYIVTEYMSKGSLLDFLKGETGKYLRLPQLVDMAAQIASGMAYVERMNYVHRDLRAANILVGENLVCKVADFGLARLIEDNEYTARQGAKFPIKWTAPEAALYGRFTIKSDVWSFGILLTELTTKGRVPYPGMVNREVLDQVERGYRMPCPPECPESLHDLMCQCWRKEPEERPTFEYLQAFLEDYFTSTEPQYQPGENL

[20] = target: Proto-oncogene tyrosine-protein kinase Src (Homo sapiens) (UniProt P12931); assay: Inhibition of Src activation in human Huh-7 cells assessed as decrease in phosphorylated Rb level at 5 uM incubated for 72 hrs by Western blot analysis; format: cell-based; summary of the method: as §2
[21] = target: Proto-oncogene tyrosine-protein kinase Src (Homo sapiens) (UniProt P12931); assay: Inhibition of Src activation in human Huh-7 cells assessed as decrease in cyclin E level at 5 uM incubated for 72 hrs by Western blot analysis; format: cell-based; summary of the method: as §2
[22] = target: Proto-oncogene tyrosine-protein kinase Src (Homo sapiens) (UniProt P12931); assay: Inhibition of Src activation in human Huh-7 cells assessed as decrease in Cdk2 level at 5 uM incubated for 72 hrs by Western blot analysis; format: cell-based; summary of the method: as §2
[23] = test system: Huh-7; assay: Upregulation of intracellular ATP level in human Huh-7 cells at 5 uM incubated for 72 hrs by Kinase Glo assay; format: functional, cell-based
Summary of the method: (§3)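 Huh7 and Mahlavu cells grown 24 h, then treated with 5 μM for 72 h. Lysates protein-normalized by Bradford; ATP read by Kinase-Glo Plus luminescence per kit protocol. Staurosporine positive control, DMSO negative control.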

[24] = test system: Mahlavu; assay: Upregulation of intracellular ATP level in human Mahlavu cells at 5 uM incubated for 72 hrs by Kinase Glo assay; format: functional, cell-based; summary of the method: as §3
[25] = target: ALK tyrosine kinase receptor (Homo sapiens) (UniProt Q9UM73); assay: Inhibition of human ALK at 5 uM by Kinomescan profiling analysis relative to control
ALK tyrosine kinase receptor (Homo sapiens), sequence (Q9UM73 19-1620 limits assumed): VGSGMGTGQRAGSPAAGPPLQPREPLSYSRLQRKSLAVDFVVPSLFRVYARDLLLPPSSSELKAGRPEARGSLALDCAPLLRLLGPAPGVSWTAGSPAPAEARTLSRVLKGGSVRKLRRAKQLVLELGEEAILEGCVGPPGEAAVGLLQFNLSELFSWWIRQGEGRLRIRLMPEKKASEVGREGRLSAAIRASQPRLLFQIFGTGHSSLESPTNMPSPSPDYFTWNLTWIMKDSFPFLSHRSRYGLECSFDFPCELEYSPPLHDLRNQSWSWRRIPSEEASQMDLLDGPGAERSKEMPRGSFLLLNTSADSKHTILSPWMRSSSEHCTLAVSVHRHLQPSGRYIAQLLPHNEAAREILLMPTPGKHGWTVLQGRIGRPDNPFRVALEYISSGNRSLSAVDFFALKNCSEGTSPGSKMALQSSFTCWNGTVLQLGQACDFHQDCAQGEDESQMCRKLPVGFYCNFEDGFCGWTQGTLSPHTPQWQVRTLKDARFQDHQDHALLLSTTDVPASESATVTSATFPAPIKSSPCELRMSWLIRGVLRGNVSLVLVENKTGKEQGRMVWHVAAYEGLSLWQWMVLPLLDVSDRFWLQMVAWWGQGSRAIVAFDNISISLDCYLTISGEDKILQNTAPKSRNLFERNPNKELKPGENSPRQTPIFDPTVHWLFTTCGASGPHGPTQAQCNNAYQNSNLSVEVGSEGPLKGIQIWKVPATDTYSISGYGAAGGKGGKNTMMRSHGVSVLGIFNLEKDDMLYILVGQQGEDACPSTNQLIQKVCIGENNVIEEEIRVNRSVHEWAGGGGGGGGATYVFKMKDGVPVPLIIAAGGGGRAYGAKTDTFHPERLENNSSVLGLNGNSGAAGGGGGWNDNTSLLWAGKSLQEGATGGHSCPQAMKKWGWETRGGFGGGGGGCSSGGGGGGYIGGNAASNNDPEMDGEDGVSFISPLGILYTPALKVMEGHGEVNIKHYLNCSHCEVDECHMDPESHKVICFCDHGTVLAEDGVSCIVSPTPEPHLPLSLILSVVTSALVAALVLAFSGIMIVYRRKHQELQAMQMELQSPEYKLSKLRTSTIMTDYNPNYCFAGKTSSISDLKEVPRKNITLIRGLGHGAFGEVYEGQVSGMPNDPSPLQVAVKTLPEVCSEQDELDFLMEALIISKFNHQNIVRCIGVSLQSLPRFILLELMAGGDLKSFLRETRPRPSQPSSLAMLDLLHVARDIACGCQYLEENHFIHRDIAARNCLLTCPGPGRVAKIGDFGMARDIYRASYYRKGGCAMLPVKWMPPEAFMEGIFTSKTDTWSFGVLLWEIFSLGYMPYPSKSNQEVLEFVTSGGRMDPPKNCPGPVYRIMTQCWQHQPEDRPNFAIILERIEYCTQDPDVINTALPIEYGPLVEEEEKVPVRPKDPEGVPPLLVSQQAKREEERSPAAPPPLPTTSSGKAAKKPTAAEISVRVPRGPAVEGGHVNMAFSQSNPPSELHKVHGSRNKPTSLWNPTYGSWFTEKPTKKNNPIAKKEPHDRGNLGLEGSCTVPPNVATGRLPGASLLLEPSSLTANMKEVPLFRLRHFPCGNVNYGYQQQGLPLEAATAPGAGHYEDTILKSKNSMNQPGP
Summary of the method: (§4)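 Compounds in DMSO screened by KINOMEScan against a panel of human kinases for direct interaction, at 5000 nM or 10 000 nM depending on compound; scores calculated relative to DMSO negative control.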

[26] = target: Tyrosine-protein kinase BTK (Homo sapiens) (UniProt Q06187); assay: Inhibition of human BTK at 5 uM by Kinomescan profiling analysis relative to control; summary of the method: as §4
Tyrosine-protein kinase BTK (Homo sapiens), sequence (Q06187 whole entry, the tested form may be a part): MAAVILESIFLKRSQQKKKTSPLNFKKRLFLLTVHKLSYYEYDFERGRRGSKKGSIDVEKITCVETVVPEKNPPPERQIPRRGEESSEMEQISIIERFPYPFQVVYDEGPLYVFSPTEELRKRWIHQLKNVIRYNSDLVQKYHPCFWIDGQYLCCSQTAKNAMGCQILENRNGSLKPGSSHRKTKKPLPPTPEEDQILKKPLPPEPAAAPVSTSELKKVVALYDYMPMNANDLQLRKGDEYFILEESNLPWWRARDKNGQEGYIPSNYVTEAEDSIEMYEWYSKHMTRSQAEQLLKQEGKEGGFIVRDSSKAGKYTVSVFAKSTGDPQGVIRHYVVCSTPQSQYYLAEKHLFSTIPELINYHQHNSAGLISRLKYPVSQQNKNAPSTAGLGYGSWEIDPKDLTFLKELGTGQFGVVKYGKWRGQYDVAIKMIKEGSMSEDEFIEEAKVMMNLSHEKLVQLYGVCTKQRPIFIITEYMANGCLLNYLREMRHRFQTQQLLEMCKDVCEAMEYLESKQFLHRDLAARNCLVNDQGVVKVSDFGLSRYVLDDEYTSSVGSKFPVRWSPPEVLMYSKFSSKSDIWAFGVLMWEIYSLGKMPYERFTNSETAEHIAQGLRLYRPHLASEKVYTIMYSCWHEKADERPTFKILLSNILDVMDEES

[27] = target: T1, Discoidin domain-containing receptor 2 (Homo sapiens) (UniProt Q16832); assay: Inhibition of human DDR2 at 10 uM by Kinomescan profiling analysis relative to control; summary of the method: as §4
T1 sequence (whole entry): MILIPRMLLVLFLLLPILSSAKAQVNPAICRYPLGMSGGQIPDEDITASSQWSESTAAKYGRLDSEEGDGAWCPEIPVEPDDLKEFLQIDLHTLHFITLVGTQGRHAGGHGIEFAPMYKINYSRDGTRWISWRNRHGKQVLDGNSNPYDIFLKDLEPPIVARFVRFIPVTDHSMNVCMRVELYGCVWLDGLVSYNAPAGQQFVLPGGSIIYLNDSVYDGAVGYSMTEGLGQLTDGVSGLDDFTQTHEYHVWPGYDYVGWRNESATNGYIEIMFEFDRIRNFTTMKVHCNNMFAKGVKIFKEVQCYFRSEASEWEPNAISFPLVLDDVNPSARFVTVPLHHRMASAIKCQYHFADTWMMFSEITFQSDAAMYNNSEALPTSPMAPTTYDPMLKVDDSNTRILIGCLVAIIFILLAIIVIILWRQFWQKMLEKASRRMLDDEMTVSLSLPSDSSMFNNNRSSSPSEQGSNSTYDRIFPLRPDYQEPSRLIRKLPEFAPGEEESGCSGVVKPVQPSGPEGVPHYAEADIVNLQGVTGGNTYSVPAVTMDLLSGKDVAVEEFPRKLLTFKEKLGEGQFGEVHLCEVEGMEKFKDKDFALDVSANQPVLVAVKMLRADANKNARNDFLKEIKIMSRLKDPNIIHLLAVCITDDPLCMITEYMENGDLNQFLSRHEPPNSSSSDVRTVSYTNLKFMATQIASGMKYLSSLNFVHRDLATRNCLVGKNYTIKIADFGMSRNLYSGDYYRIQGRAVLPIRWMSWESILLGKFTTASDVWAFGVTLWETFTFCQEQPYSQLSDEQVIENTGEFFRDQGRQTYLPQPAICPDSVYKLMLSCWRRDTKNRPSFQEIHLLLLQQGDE

Compound	IC50 [1] [µM]	IC50 [2] [µM]	IC50 [3] [µM]	IC50 [4] [µM]	IC50 [5] [µM]	IC50 [6] [µM]	IC50 [7] [µM]	IC50 [8] [µM]	IC50 [9] [µM]	IC50 [10] [µM]	IC50 [11] [µM]	IC50 [12] [µM]	IC50 [13] [µM]	IC50 [14] [µM]	growth inhibition (GI) [15]	Activity [16]	Activity [17]	Activity [18]	Activity [23]	Activity [24]	also measured
c1ccc(N2CCN(c3ncnc4c3ncn4C3CCCC3)CC2)cc1	1	2.1	0.1	2.4	< 0.1	4	0.2	0.6	5.8	6	13	1.2	11	2	Active	Active	Active	Active	Active	Active	inhibition [19]: Active; inhibition [20]: Active; inhibition [21]: Active; inhibition [22]: Active; inhibition [25]: 13%; inhibition [26]: 1.9%
c1ccc(Oc2ccc(-c3ncnc4c3ncn4C3CCCC3)cc2)cc1	0.7	0.8	2.8	0.002	0.1	6.5	0.1	0.5	2.5	65	20	0.2	9.9	< 0.1	Active	Active	Active	Active	inactive	inactive	inhibition [27]: 6%

From ChEMBL document CHEMBL5329223, “Newly synthesized 6-substituted piperazine/phenyl-9-cyclopentyl containing purine nucleobase analogs act as potent anticancer agents and induce apoptosis via inhibiting Src in hepatocellular carcinoma cells” (RSC Med Chem, 2023)
